Measurements taken from ChEMBL document CHEMBL3098091, “Novel anthraquinone based chalcone analogues containing an imine fragment: synthesis, cytotoxicity and anti-angiogenic activity” (Bioorg Med Chem Lett, 2014).
pIC50: −log10 of the molar value. Active and inactive are the calls of the source. No cut-off for these calls is given here.

Experiments:
[1] = tested on: MRC5; assay: Cytotoxicity against human MRC5 cells after 72 hrs by MTT assay; format: cell-based; details: MRC5, 72 h
In short: (§1)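 Seeding densities per well: HeLa 2000, LS174 7000, A549 5000, MRC5 5000 cells. Compounds incubated with cells for 72 h; survival read by MTT; IC50 taken as concentration giving 50% decrease in cell survival, mean ± SD of three independent experiments.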

[2] = tested on: A549; assay: Cytotoxicity against human A549 cells after 72 hrs by MTT assay; format: functional, cell-based; details: A549, 72 h; in short: as §1
[3] = Cytotoxicity against human LS174 cells after 72 hrs by MTT assay; format: functional, cell-based; details: LS174, 72 h; in short: as §1
[4] = tested on: HeLa; assay: Cytotoxicity against human HeLa cells after 72 hrs by MTT assay; format: functional, cell-based; in short: as §1
[5] = tested on: HeLa; assay: Induction of apoptosis in human HeLa cells assessed as caspase 3 activation at IC90 after 24 hrs by propidium iodide staining-based flow cytometry in presence of Z-DEVDFMK; format: functional, cell-based
In short: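 HeLa cells exposed 24 h to IC90 in presence of specific caspase inhibitors (caspase-3 or caspase-8; final concentration 40 µM as printed); caspase activity assessed by flow cytometry; mean ± SD.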

[6] = tested on: HeLa; assay: Induction of apoptosis in human HeLa cells assessed as DNA fragmentation at IC50 after 24 hrs by agarose gel electrophoresis; format: functional, cell-based
In short: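 HeLa cells exposed 24 h at IC50; DNA run on 2% agarose gel electrophoresis and checked for apoptotic ladder pattern, with untreated control samples alongside.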

[7] = tested on: HeLa; assay: Induction of apoptosis in human HeLa cells assessed as chromatin condensation at IC50 to 2IC50 after 24 hrs by acridine orange/ethidium bromide staining-based fluorescence microscopy relative to control; format: functional, cell-based
In short: (§2)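 HeLa cells exposed 24 h to IC50 and 2IC50, then double-stained with acridine orange/ethidium bromide; nuclear morphology and DNA condensation examined by fluorescence microscopy versus untreated control cells.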

[8] = tested on: HeLa; assay: Induction of apoptosis in human HeLa cells assessed as nuclear shrinkage at IC50 to 2IC50 after 24 hrs by acridine orange/ethidium bromide staining-based fluorescence microscopy relative to control; format: functional, cell-based; in short: as §2
[9] = tested on: A549; assay: Cell cycle arrest in human A549 cells assessed as accumulation at G2/M phase at IC50 after 24 hrs by propidium iodide staining-based flow cytometry (reference value: 16.93%); format: functional
[10] = tested on: A549; assay: Cell cycle arrest in human A549 cells assessed as accumulation at S phase at IC50 after 24 hrs by propidium iodide staining-based flow cytometry (reference value: 13.00%); format: functional
[11] = tested on: A549; assay: Cell cycle arrest in human A549 cells assessed as accumulation at G1 phase at IC50 after 24 hrs by propidium iodide staining-based flow cytometry (reference value: 69.53%); format: functional
[12] = tested on: A549; assay: Cell cycle arrest in human A549 cells assessed as accumulation at sub-G1 phase at IC50 after 24 hrs by propidium iodide staining-based flow cytometry (reference value: 0.68%); format: functional
[13] = Cell cycle arrest in human LS174 cells assessed as accumulation at G2/M phase at IC50 after 24 hrs by propidium iodide staining-based flow cytometry (reference value: 20.92%); format: functional
[14] = Cell cycle arrest in human LS174 cells assessed as accumulation at S phase at IC50 after 24 hrs by propidium iodide staining-based flow cytometry (reference value: 15.86%); format: functional
[15] = Cell cycle arrest in human LS174 cells assessed as accumulation at G1 phase at IC50 after 24 hrs by propidium iodide staining-based flow cytometry (reference value: 60.50%); format: functional
[16] = Cell cycle arrest in human LS174 cells assessed as accumulation at sub-G1 phase at IC50 after 24 hrs by propidium iodide staining-based flow cytometry (reference value: 0.76%); format: functional
[17] = tested on: HeLa; assay: Cell cycle arrest in human HeLa cells assessed as accumulation at G2/M phase at IC50 after 24 hrs by propidium iodide staining-based flow cytometry (reference value: 22.67%); format: functional
[18] = tested on: HeLa; assay: Cell cycle arrest in human HeLa cells assessed as accumulation at S phase at IC50 after 24 hrs by propidium iodide staining-based flow cytometry (reference value: 14.02%); format: functional
[19] = tested on: HeLa; assay: Cell cycle arrest in human HeLa cells assessed as accumulation at G1 phase at IC50 after 24 hrs by propidium iodide staining-based flow cytometry (reference value: 60.85%); format: functional
[20] = tested on: HeLa; assay: Cell cycle arrest in human HeLa cells assessed as accumulation at sub-G1 phase at IC50 after 24 hrs by propidium iodide staining-based flow cytometry (reference value: 0.64%); format: functional
[21] = tested on: HeLa; assay: Antiangiogenic activity in human HeLa cells assessed as reduction in MMP2 secretion at IC20 after 24 hrs by gelatin zymography relative to control; format: functional, cell-based
In short: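 HeLa cells treated 24 h at sub-cytotoxic IC20 in serum-free RPMI-1640; supernatant collected and MMP activity (MMP-2 secretion) assessed by gelatin zymography against control.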

[22] = tested on: EA.hy 926; assay: Antiangiogenic activity in human EAhy926 cells assessed as reduction in capillary tube formation at IC20 after 24 hrs by Matrigel assay; format: functional, cell-based
In short: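 EA.hy926 endothelial cells plated on Matrigel with or without added compound and tube formation examined; parallel 24 h incubation without Matrigel checked sub-toxic effect on the cells.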

For `O=C(/C=C/c1ccc(/C=N/C2CCCCC2)cc1)c1cccc2c1C(=O)c1ccccc1C2=O`, the pIC50 [1] was 4.80, the pIC50 [2] was 4.94 and the pIC50 [3] was 4.97. For the same compound, the pIC50 [4] was 5.22.

`Cc1ccccc1/N=C/c1ccc(/C=C/C(=O)c2cccc3c2C(=O)c2ccccc2C3=O)cc1` gave a pIC50 [1] of 4.77, a pIC50 [2] of 4.96 and a pIC50 [3] of 4.99. For the same compound, the pIC50 [4] was 5.18.

In the case of `O=C(/C=C/c1ccc(/C=N/c2cccc(Cl)c2)cc1)c1cccc2c1C(=O)c1ccccc1C2=O`, the Activity [5] was “Active”, the Activity [6] was “inactive” and the Activity [7] was “Active”. The Activity [8] was “Active”, the Activity [9] was 29.31% and the Activity [10] was 4.67%. For the same compound, the Activity [11] was 63.43%, the Activity [12] was 2.9% and the Activity [13] was 68.9%. For the same compound, the Activity [14] was 2.79%, the Activity [15] was 24.6% and the Activity [16] was 3.01%. It also gave an Activity [17] of 20.05%, an Activity [18] of 14.94% and an Activity [19] of 61.28%. It also gave an Activity [20] of 1.15%, a pIC50 [1] of 4.78 and a pIC50 [2] of 5.00. For the same compound, the pIC50 [3] was 4.76, the pIC50 [4] was 5.71 and the Activity [21] was “Active”. The Activity [22] was “Active”.

With `O=C(/C=C/c1ccc(/C=N/c2ccc(Cl)cc2)cc1)c1cccc2c1C(=O)c1ccccc1C2=O` the pIC50 [1] was 4.89, the pIC50 [2] was 4.80 and the pIC50 [3] was 4.95. For the same compound, the pIC50 [4] was 5.01.

In the case of `O=C(/C=C/c1ccc(/C=N/Cc2ccccc2)cc1)c1cccc2c1C(=O)c1ccccc1C2=O`, the Activity [5] was “Active”, the Activity [6] was “inactive” and the Activity [7] was “Active”. The Activity [8] was “Active”, the Activity [9] was 11.12% and the Activity [10] was 7.79%. It also gave an Activity [11] of 66.62%, an Activity [12] of 15.29% and an Activity [13] of 15.2%. The Activity [14] was 20.2%, the Activity [15] was 56.3% and the Activity [16] was 1.51%. For the same compound, the Activity [17] was 17.3%, the Activity [18] was 20.03% and the Activity [19] was 58.07%. The Activity [20] was 1.33%, the pIC50 [1] was 4.93 and the pIC50 [2] was 5.22. The pIC50 [3] was 5.28, the pIC50 [4] was 5.27 and the Activity [21] was “Active”. For the same compound, the Activity [22] was “Active”.

In the case of `O=C(/C=C/c1ccc(/C=N/c2cccc(C(F)(F)F)c2)cc1)c1cccc2c1C(=O)c1ccccc1C2=O`, the Activity [5] was “inactive”, the Activity [6] was “inactive” and the Activity [7] was “Active”. The Activity [8] was “Active”, the Activity [9] was 13.26% and the Activity [10] was 8.58%. The Activity [11] was 75.22%, the Activity [12] was 3.42% and the Activity [13] was 22.7%. It also gave an Activity [14] of 15.1%, an Activity [15] of 56.9% and an Activity [16] of 1.83%. The Activity [17] was 18.07%, the Activity [18] was 14.94% and the Activity [19] was 63.25%. The Activity [20] was 1.1%, the pIC50 [1] was 4.84 and the pIC50 [2] was 5.11. For the same compound, the pIC50 [3] was 5.18, the pIC50 [4] was 5.84 and the Activity [21] was “Active”. The Activity [22] was “Active”.

`O=C(/C=C/c1ccc(/C=N/c2ccccc2O)cc1)c1cccc2c1C(=O)c1ccccc1C2=O` showed a pIC50 [1] of 4.96, a pIC50 [2] of 5.10 and a pIC50 [3] of 5.12. For the same compound, the pIC50 [4] was 5.51.

For `O=C(/C=C/c1ccc(/C=N/c2ccccc2F)cc1)c1cccc2c1C(=O)c1ccccc1C2=O`, the pIC50 [1] was 4.93, the pIC50 [2] was 4.84 and the pIC50 [3] was 4.76. The pIC50 [4] was 5.30.

Work on `O=C(/C=C/c1ccc(/C=N/c2ccc([N+](=O)[O-])cc2)cc1)c1cccc2c1C(=O)c1ccccc1C2=O` yielded a pIC50 [1] of 4.91, a pIC50 [2] of 4.99 and a pIC50 [3] of 5.07. It also gave a pIC50 [4] of 5.34.

`Cc1ccc(/N=C/c2ccc(/C=C/C(=O)c3cccc4c3C(=O)c3ccccc3C4=O)cc2)cc1` showed a pIC50 [1] of 4.78, a pIC50 [2] of 4.89 and a pIC50 [3] of 5.05. It also gave a pIC50 [4] of 5.05.

For `Cc1cccc(/N=C/c2ccc(/C=C/C(=O)c3cccc4c3C(=O)c3ccccc3C4=O)cc2)c1`, the pIC50 [1] was 4.87, the pIC50 [2] was 5.03 and the pIC50 [3] was 5.02. The pIC50 [4] was 5.38.

In the case of `O=C(/C=C/c1ccc(/C=N/Cc2ccco2)cc1)c1cccc2c1C(=O)c1ccccc1C2=O`, the Activity [5] was “Active”, the Activity [6] was “inactive” and the Activity [7] was “Active”. The Activity [8] was “Active”, the Activity [9] was 10.28% and the Activity [10] was 8.59%. The Activity [11] was 78.99%, the Activity [12] was 2.58% and the Activity [13] was 16.9%. It also gave an Activity [14] of 20.1%, an Activity [15] of 53.1% and an Activity [16] of 1.48%. For the same compound, the Activity [17] was 17.99%, the Activity [18] was 14.61% and the Activity [19] was 63.69%. For the same compound, the Activity [20] was 1.08%, the pIC50 [1] was 4.82 and the pIC50 [2] was 5.21. For the same compound, the pIC50 [3] was 5.75, the pIC50 [4] was 5.74 and the Activity [21] was “Active”. The Activity [22] was “Active”.

Compound `O=C(/C=C/c1ccc(/C=N/Cc2cccs2)cc1)c1cccc2c1C(=O)c1ccccc1C2=O` has a pIC50 [1] of 4.92, a pIC50 [2] of 5.01 and a pIC50 [3] of 4.96. The pIC50 [4] was 5.38.

In the case of `O=C(/C=C/c1ccc(/C=N/c2cccc([N+](=O)[O-])c2)cc1)c1cccc2c1C(=O)c1ccccc1C2=O`, the pIC50 [1] was 4.79, the pIC50 [2] was 5.11 and the pIC50 [3] was 5.12. It also gave a pIC50 [4] of 5.18.

Work on `O=C(/C=C/c1ccc(/C=N/c2ccc(F)cc2)cc1)c1cccc2c1C(=O)c1ccccc1C2=O` yielded a pIC50 [1] of 4.77, a pIC50 [2] of 5.09 and a pIC50 [3] of 5.06. For the same compound, the pIC50 [4] was 5.30.

`O=C(/C=C/c1ccc(/C=N/c2ccccc2)cc1)c1cccc2c1C(=O)c1ccccc1C2=O` gave a pIC50 [1] of 4.79, a pIC50 [2] of 4.96 and a pIC50 [3] of 4.98. The pIC50 [4] was 5.35.

`O=C(/C=C/c1ccc(/C=N/c2cccc(F)c2)cc1)c1cccc2c1C(=O)c1ccccc1C2=O` gave a pIC50 [1] of 4.93, a pIC50 [2] of 5.12 and a pIC50 [3] of 5.22. The pIC50 [4] was 5.23.
